Reference: ChEMBL document CHEMBL3407477, “Synthesis and biological evaluation of compact, conformationally constrained bifunctional opioid agonist - neurokinin-1 antagonist peptidomimetics” (Eur J Med Chem, 2015)
Active and inactive are the calls of the source.

Legend:
[1] = target: Mu-type opioid receptor (Cavia porcellus) (UniProt P97266); experiment: Antagonist activity at MOR in guinea pig ileum; assay type: tissue-based
[2] = target: Substance-P receptor (Homo sapiens, UniProt P25103); experiment: Displacement of [3H]SP from human NK1 receptor expressed in CHO cells after 20 mins by liquid scintillation counting analysis; assay type: cell-based
Procedure, shortened: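 Membranes from hNK1/CHO cells (20 µg) were incubated with 0.4 nM [3H]SP and six test concentrations in duplicate. Buffer was 50 mM Tris pH 7.4 with 5 mM MgCl2, bacitracin, bestatin, captopril and PMSF, for 20 min at 25 °C. Nonspecific binding was defined with 10 µM SP. Samples were filtered on PEI-soaked GF/B, counted by scintillation, three independent experiments. Ki by Cheng-Prusoff from nonlinear-regression IC50.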

[3] = target: Mu-type opioid receptor (Cavia porcellus) (UniProt P97266); experiment: Partial agonist activity at MOR in guinea pig ileum; assay type: tissue-based
Procedure, shortened: (§1)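 Isolated guinea pig ileum (MOR) and mouse vas deferens (DOR) bioassays. A [Leu5]enkephalin standard dose-response curve was run on each tissue preparation, and test IC50 values were normalized to it. Values are means of 3-4 experiments.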

[4] = target: Delta-type opioid receptor (Mus musculus, UniProt P32300); experiment: Activation of DOR in mouse vas deferens; procedure, shortened: as §1
[5] = test system: Rattus norvegicus; experiment: Antinociceptive activity in Wistar rat up to 1.21 umol/kg, iv after 30 mins by tail flick test; assay type: functional, organism-based
[6] = species: Rattus norvegicus; experiment: Antiallodynic effect in Wistar rat chronic constriction injury model at 0.1 to 1 nmol, it measured 7 days post CCI challenge by Von Frey test; assay type: functional, organism-based
Procedure, shortened: (§2)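 Male Wistar rats (300-350 g) with i.t. catheters (L4-L6) had CCI made by four loose silk ligatures on the right sciatic nerve. On day 7 they received a single i.t. dose in water for injection. Mechanical allodynia was measured 30 min later with an automatic von Frey device (0.5-26 g) on the midplantar hind paw. Data are %MPE, 6-12 rats/group, ANOVA with Bonferroni.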

[7] = test system: Rattus norvegicus; experiment: Toxicity in Wistar rat assessed as death at 9.5 nmol, iv; assay type: organism-based; settings: in vivo
[8] = species: Rattus norvegicus; experiment: Reduction of hyperalgesia in Wistar rat chronic constriction injury model at 1 nmol, it measured 7 days post CCI challenge by cold plate test; assay type: functional, organism-based
Procedure, shortened: (§3)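 In catheterized male Wistar rats with sciatic CCI, a single i.t. dose in water for injection was given on day 7. Thermal hyperalgesia was measured 30 min later as latency to hind-paw shake on a 5 °C cold plate. Data are %MPE, 6-12 rats/group, ANOVA with Bonferroni.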

[9] = species: Rattus norvegicus; experiment: Antinociceptive activity in Wistar rat at 1 to 50 nmol, it after 30 mins by tail flick test; assay type: functional, organism-based
Procedure, shortened: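 Male Wistar rats (250-300 g), naive, with chronic i.t. catheters inserted through the atlanto-occipital membrane to L4-L6 under pentobarbital anaesthesia. Tested on day 7 after implantation. Drug in water for injection was given as a single 5 µl i.t. injection, then 10 µl flush. Tail-flick (light-bulb heat at two-thirds tail length, 9 s cut-off) was read 30 min post-dose. Values are %MPE vs baseline; 7-12 rats/group; ANOVA/Bonferroni.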

[10] = test system: Rattus norvegicus; experiment: Toxicity in Wistar rat assessed as seizures at 9.5 nmol, iv; assay type: organism-based; settings: in vivo
[11] = species: Rattus norvegicus; experiment: Selectivity ratio of Ki for rat brain DOR to Ki for rat brain MOR
[12] = target: Delta-type opioid receptor (Rattus norvegicus, UniProt P33533); experiment: Displacement of [3H]DSLET from rat brain DOR after 2 hrs
Procedure, shortened: (§4)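 Rat brain membranes were incubated 2 h at 0 °C with 0.72 nM [3H]DAMGO (MOR) or 0.78 nM [3H]DSLET (DOR). IC50 came from log-dose displacement curves.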

[13] = target: Mu-type opioid receptor (Cavia porcellus, UniProt P97266); experiment: Activation of MOR in guinea pig ileum; assay type: tissue-based; procedure, shortened: as §1
[14] = target: Mu-type opioid receptor (Rattus norvegicus, UniProt P33535); experiment: Displacement of [3H]DAMGO from rat brain MOR after 2 hrs; procedure, shortened: as §4
[15] = test system: Rattus norvegicus; experiment: Reduction of hyperalgesia in it dosed Wistar rat measured 7 days post CCI challenge by cold plate test; assay type: functional; procedure, shortened: as §3
[16] = species: Rattus norvegicus; experiment: Toxicity in Wistar rat chronic constriction injury model at 9.5 nmol, it measured 7 days post CCI challenge; assay type: organism-based; settings: in vivo, icv_or_intrathecal, 168 h
[17] = test system: Rattus norvegicus; experiment: Antinociceptive activity in it dosed Wistar rat after 30 mins by tail flick test; assay type: functional
Procedure, shortened: (§5)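 Naive male Wistar rats (250-300 g) with i.t. catheters received a single i.t. injection in water for injection (5 µl plus 10 µl flush), 7 days after catheter implantation. Tail-flick latency to a light-bulb heat stimulus at two-thirds of tail length was read 30 min post-dose (timepoints up to 180 min), with a 9 s cut-off. Data are %MPE = (TL-BL)/(cut-off-BL)×100, 7-12 rats/group, ANOVA with Bonferroni.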

[18] = species: Rattus norvegicus; experiment: Antinociceptive activity in Wistar rat at 1 nmol, it after 30 mins by tail flick test; assay type: functional; procedure, shortened: as §5
[19] = test system: Rattus norvegicus; experiment: Antiallodynic effect in it dosed Wistar rat measured 7 days post CCI challenge by Von Frey test; assay type: functional; procedure, shortened: as §2
[20] = species: Rattus norvegicus; experiment: Antinociceptive activity in Wistar rat at 0.1 to 1 nmol, it after 30 mins by tail flick test; assay type: functional, organism-based; procedure, shortened: as §5
[21] = test system: Rattus norvegicus; experiment: Antiallodynic effect in Wistar rat chronic constriction injury model assessed as tolerance to neuropathic pain at 1 nmol, it qd for 6 days administered from 7 days post CCI challenge to day 13 by cold plate test; assay type: functional, organism-based
Procedure, shortened: (§6)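 CCI Wistar rats received once-daily i.t. injections (morphine 3.5 nmol, hybrids 1 nmol, in water for injection) from day 7 to day 13 after CCI. Von Frey and 5 °C cold plate tests were run 30 min after each dose. Data are %MPE and AUC, 12-16 rats/group, ANOVA with Bonferroni.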

[22] = species: Rattus norvegicus; experiment: Toxicity in Wistar rat chronic constriction injury model at 1 nmol, it measured 7 days post CCI challenge; assay type: organism-based; settings: in vivo, icv_or_intrathecal, 168 h
[23] = species: Rattus norvegicus; experiment: Antiallodynic effect in Wistar rat chronic constriction injury model at 1 nmol, it measured 7 days post CCI challenge by Von Frey test; assay type: functional; procedure, shortened: as §2
[24] = test system: Rattus norvegicus; experiment: Antiallodynic effect in Wistar rat chronic constriction injury model assessed as tolerance to neuropathic pain at 1 nmol, it qd for 6 days administered from 7 days post CCI challenge to day 13 by Von Frey test; assay type: functional, organism-based; procedure, shortened: as §6
[25] = test system: Rattus norvegicus; experiment: (§7) Antiallodynic effect in Wistar rat chronic constriction injury model assessed as cross tolerance developement pretreated with H-Dmt-D-Arg-Aba-beta-Ala-NMe-Bn at 1 nmol, it qd for 6 days administered from 7 days post CCI challenge to day 13 measured 30 mins post morphine challenge by cold plate test; assay type: functional, organism-based
Procedure, shortened: (§8)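 CCI Wistar rats were made tolerant by 6 days of once-daily i.t. dosing (morphine 3.5 nmol or hybrid 1 nmol). On day 13 they received a single i.t. challenge (morphine 3.5 nmol or hybrid 1 nmol) against repeated-vehicle controls. Von Frey and cold plate tests were run 30 min later. Data are %MPE, 6-8 rats/group, ANOVA with Bonferroni.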

[26] = test system: Rattus norvegicus; experiment: Antiallodynic effect in Wistar rat chronic constriction injury model assessed as tolerance to neuropathic pain at 3.5 nmol, it qd for 6 days administered from 7 days post CCI challenge to day 13 by cold plate test; assay type: functional, organism-based; procedure, shortened: as §6
[27] = test system: Rattus norvegicus; experiment: as §7, with “H-Dmt-D-Arg-Aba-Gly-NMe-3',5'-(CF3)2-Bn” for “H-Dmt-D-Arg-Aba-beta-Ala-NMe-Bn”; assay type: functional, organism-based; procedure, shortened: as §8
[28] = test system: Rattus norvegicus; experiment: Antiallodynic effect in Wistar rat chronic constriction injury model assessed as tolerance to neuropathic pain at 3.5 nmol, it qd for 6 days administered from 7 days post CCI challenge to day 13 by Von Frey test; assay type: functional, organism-based; procedure, shortened: as §6
[29] = test system: Rattus norvegicus; experiment: as §7, with “H-Dmt-D-Arg-Aba-Gly-NMe-3',5'-(CF3)2-Bn” for “H-Dmt-D-Arg-Aba-beta-Ala-NMe-Bn”, “Von frey” for “cold plate”; assay type: functional, organism-based; procedure, shortened: as §8
[30] = test system: Rattus norvegicus; experiment: Antiallodynic effect in Wistar rat chronic constriction injury model assessed as cross tolerance developement pretreated with H-Dmt-D-Arg-Aba-beta-Ala-NMe-Bn at 1 nmol, it qd for 6 days administered from 7 days post CCI challenge to day 13 measured 30 mins post morphine challenge by Von Frey test; assay type: functional, organism-based; procedure, shortened: as §8
[31] = species: Rattus norvegicus; experiment: Antiallodynic effect in Wistar rat chronic constriction injury model at 0.35 to 35 nmol, it measured 7 days post CCI challenge by Von Frey test; assay type: functional, organism-based; procedure, shortened: as §2

Delta-type opioid receptor (Mus musculus, UniProt P32300), sequence (P32300 whole entry): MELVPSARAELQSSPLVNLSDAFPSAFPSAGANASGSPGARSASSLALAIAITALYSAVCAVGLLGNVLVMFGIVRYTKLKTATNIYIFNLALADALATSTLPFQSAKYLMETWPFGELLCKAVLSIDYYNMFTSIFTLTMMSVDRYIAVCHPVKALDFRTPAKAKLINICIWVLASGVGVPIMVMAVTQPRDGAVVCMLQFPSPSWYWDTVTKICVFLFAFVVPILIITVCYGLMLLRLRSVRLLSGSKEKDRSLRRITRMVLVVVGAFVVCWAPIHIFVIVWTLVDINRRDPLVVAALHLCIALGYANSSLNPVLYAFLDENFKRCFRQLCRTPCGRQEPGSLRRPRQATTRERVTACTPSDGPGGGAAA
Mu-type opioid receptor (Cavia porcellus), sequence (P97266 whole entry): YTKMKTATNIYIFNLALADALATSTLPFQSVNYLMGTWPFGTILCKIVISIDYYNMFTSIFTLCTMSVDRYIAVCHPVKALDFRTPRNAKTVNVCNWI
Substance-P receptor, sequence (P25103 whole entry): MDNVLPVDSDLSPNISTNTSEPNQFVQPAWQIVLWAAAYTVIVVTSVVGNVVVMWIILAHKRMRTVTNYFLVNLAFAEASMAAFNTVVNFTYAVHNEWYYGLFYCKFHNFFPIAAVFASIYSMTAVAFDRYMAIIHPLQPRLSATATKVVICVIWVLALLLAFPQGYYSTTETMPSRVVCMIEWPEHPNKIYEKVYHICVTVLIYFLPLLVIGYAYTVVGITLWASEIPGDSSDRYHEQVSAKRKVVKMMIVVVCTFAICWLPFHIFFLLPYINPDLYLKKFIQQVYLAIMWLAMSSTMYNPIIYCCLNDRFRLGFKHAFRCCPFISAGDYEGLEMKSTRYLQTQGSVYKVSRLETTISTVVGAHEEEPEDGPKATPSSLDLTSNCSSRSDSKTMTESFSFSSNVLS
Mu-type opioid receptor (Cavia porcellus, UniProt P97266), sequence (P97266 whole entry): as the sequence (P97266 whole entry) above
Mu-type opioid receptor (Rattus norvegicus, UniProt P33535), sequence (P33535 whole entry): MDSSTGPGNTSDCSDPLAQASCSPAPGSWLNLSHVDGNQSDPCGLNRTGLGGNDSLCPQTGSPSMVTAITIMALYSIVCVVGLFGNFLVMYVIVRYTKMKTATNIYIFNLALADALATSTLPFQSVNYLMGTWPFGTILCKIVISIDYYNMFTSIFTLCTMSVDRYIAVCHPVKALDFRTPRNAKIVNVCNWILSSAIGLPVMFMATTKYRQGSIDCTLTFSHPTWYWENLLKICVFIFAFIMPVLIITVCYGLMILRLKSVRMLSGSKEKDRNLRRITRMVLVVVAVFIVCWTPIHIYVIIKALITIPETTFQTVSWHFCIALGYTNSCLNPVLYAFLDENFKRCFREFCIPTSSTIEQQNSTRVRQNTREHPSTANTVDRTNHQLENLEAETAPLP
Delta-type opioid receptor (Rattus norvegicus, UniProt P33533), sequence (P33533 whole entry): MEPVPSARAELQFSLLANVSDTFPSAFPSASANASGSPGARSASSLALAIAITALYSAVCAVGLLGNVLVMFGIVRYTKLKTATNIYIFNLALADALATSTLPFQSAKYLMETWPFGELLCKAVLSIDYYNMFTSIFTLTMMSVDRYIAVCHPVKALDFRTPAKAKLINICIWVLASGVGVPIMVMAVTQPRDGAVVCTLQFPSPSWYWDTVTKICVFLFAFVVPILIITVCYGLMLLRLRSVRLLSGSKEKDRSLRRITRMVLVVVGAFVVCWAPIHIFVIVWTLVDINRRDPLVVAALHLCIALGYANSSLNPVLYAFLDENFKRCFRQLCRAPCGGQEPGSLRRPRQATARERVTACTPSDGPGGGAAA

In the case of `Cc1cc(O)cc(C)c1C[C@H](N)C(=O)N[C@H](CCCNC(=N)N)C(=O)N[C@H]1Cc2ccccc2CN(CC(=O)N(Cc2cc(C(F)(F)F)cc(C(F)(F)F)c2)CC(C)C)C1=O`, the Ke [1] is reported as 12.7 nM, the Ki [2] is reported as 35 nM and the Activity [3] is reported as 19.7 nM. It also gave an IC50 [4] of 14.5 nM.
Work on `Cc1cc(O)cc(C)c1C[C@H](N)C(=O)N[C@H](CCCNC(=N)N)C(=O)N[C@H]1Cc2ccccc2CN(CCC(=O)N(Cc2cc(C(F)(F)F)cc(C(F)(F)F)c2)CC(C)C)C1=O` yielded a Ki [2] of 743 nM.
With `CC(=O)N[C@H]1Cc2ccccc2CN(CC(=O)N(C)Cc2cc(C(F)(F)F)cc(C(F)(F)F)c2)C1=O` the Activity [5] was “inactive”, the Activity [6] was “Active” and the Activity [7] was “Toxic”. The Activity [8] was “Active”, the Activity [9] was “Active” and the Activity [10] was “Toxic”.
`Cc1cc(O)cc(C)c1C[C@H](N)C(=O)N[C@H](CCCNC(N)=O)C(=O)N[C@H]1Cc2ccccc2CN(CCC(=O)N(C)Cc2ccccc2)C1=O` showed a Ki [2] of 3000 nM, a Ratio Ki [11] of 1.7 and a Ki [12] of 0.48 nM. It also gave an IC50 [13] of 0.96 nM, a Ki [14] of 0.28 nM and an IC50 [4] of 0.33 nM.
`Cc1cc(O)cc(C)c1C[C@H](N)C(=O)N[C@H](CCCNC(=N)N)C(=O)N[C@H]1Cc2ccccc2CN(CC(=O)N(C)Cc2cc(C(F)(F)F)cc(C(F)(F)F)c2)C1=O` was tested, and the ED50 [15] was 1.14 nmol, the Activity [16] was “Toxic” and the Activity [6] was “Active”. It also gave a Ratio Ki [11] of 25, an ED50 [17] of 1.66 nmol and an MPE [18] of 30%. For the same compound, the Activity [8] was “Active”, the ED50 [19] was 1.05 nmol and the Activity [20] was “Active”. The Activity [21] was “Active”, the Activity [22] was “Non-toxic” and the MPE [23] was 60%. The Activity [24] was “Active”.
For `Cc1cc(O)cc(C)c1C[C@H](N)C(=O)N[C@H](CCCNC(=N)N)C(=O)N[C@H]1Cc2ccccc2CN(CC(=O)N(Cc2ccccc2)CC(C)C)C1=O`, the Ke [1] was 5.91 nM, the Ki [2] was 1020 nM and the Activity [3] was “Active”. For the same compound, the IC50 [4] was 28.7 nM.
In the case of `CN1CC[C@]23c4c5ccc(O)c4O[C@H]2[C@@H](O)C=C[C@H]3[C@H]1C5` [MORPHINE], the ED50 [15] is reported as 377 nmol, the Activity [25] is reported as “inactive” and the Activity [26] is reported as “Active”. The ED50 [17] was 0.49 nmol, the Activity [8] was “Active” and the Activity [27] was “inactive”. The ED50 [19] was 6.25 nmol, the Activity [28] was “Active” and the Activity [29] was “inactive”. The Activity [30] was “inactive” and the Activity [31] was “Active”.
